Screening data deposited in PubChem BioAssay by The Scripps Research Institute Molecular Screening Center.
CHRM5 PAM: positive allosteric modulators of human muscarinic M5 receptor | activation, % at 3 µM | hit rate 0.3% among 360,000 | P08912 | CHO-K1 hM5, Fluo-8 calcium, ACh EC20 PAM; 0% = ACh EC20, 100% = ACh EC100 | AID 624038;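 active = activation above the run cutoff, the mean activation of all test compounds plus 3 SD, cut at about 18% in these data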
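Assay system: CHO-K1 hM5 cells / Incubation: Fluo-8 loading 80 min at 37 °C plus 30 min room temperature / Technique: Fluo-8 calcium dye fluorescence, kinetic read / Repeats: single replicate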
M4 ag: agonists of human muscarinic M4 receptor (CHRM4). P08173. CHO-K1 hM4/Gqi5, Fluo-8 calcium fluorescence; vehicle 0%, full acetylcholine response 100%. activation, % at 3 µM. hit rate 0.14% among 360,000. AID 624127;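 active = activation above the run mean over all test wells plus 3 SD, cut at about 32% in these data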;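 also: peak over basal fluorescence ratio per well then scaled between controls; 0% = DMSO wells and 100% = acetylcholine at EC100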
Target sequence (P08173 whole entry, looked up): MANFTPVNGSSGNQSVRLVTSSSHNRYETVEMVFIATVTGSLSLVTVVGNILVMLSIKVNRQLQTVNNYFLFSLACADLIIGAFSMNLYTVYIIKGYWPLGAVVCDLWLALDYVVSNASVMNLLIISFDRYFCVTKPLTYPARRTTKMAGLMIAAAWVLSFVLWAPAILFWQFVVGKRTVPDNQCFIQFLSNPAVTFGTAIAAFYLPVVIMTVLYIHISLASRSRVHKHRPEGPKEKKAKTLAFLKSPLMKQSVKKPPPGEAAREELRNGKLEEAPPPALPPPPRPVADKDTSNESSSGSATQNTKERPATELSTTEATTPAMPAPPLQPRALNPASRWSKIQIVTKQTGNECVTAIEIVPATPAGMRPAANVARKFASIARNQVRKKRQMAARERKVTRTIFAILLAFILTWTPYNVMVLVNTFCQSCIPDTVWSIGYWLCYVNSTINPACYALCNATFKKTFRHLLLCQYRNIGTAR
M5 ag: agonists of human muscarinic M5 receptor (CHRM5). P08912. hit rate 0.19% among 360,000. CHO-K1 hM5 cells, Fluo-8 calcium fluorescence; 0% DMSO wells, 100% maximal acetylcholine response. activation, % at 3 µM. AID 624037;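 active = activation above the run's mean over test compounds plus 3 SD, cut at about 23% in these data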;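 also: signal is peak over basal fluorescence ratio across the kinetic read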
CHRM4 PAM: potentiates acetylcholine response at human M4 receptor; P08173; CHO-K1 hM4/Gqi5, Fluo-8 calcium fluorescence, ACh EC20; 0% = ACh EC20, 100% = maximal ACh; activation, % at 3 µM; hit rate 0.4% among 360,000; AID 624126;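 active = activation above its plate's cutoff, the mean activation of sample wells plus 3 SD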
M5 antag: antagonists of human muscarinic M5 receptor (CHRM5); P08912; AID 624040; hit rate 0.59% among 360,000; inhibition, % at 3 µM; CHO-hM5 cells, Fluo-8 calcium fluorescence, ACh EC80;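 active = inhibition above a per-plate cutoff, the mean of that plate's test compounds plus 3 SD, cut at about 27% in these data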;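 also: 0% = acetylcholine EC80 with DMSO and 100% = DMSO without agonist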
CHRM4 antagonist: CHRM4 antagonism in calcium assay; P08173; CHO-hM4 cells, ACh EC80, Fluo-8 calcium fluorescence; inhibition, % at 3 µM; hit rate 0.73% among 360,000; AID 624125;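 active = inhibition above its plate's cutoff, the mean inhibition of sample wells plus 3 SD, cut at about 27% in these data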;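 also: 0% = acetylcholine EC80 with DMSO and 100% = DMSO without agonist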
* = called active by the depositor. This is a sample that favours compounds with a hit; in the whole collection about 1.8% have one here.

Screening CCOC(=O)C1CCCN(C(=S)Nc2ccc(S(=O)(=O)N3CCOCC3)cc2)C1 (centres undefined) returned CHRM5 PAM -14, M4 ag 6, M5 ag 42*, CHRM4 PAM -4, M5 antag 9 and CHRM4 antagonist 0.
Screening Cc1ccc(N/N=C2\CS(=O)(=O)N(C)c3ccsc32)cc1 returned CHRM5 PAM -9, M4 ag 1, M5 ag -6, CHRM4 PAM 0, M5 antag 1 and CHRM4 antagonist 8.
Screening CCOC(=O)c1cc2c(nc1N)CC(C)(CC)OC2 (centres undefined) returned CHRM5 PAM -4, M4 ag 1, M5 ag 2, CHRM4 PAM 17*, M5 antag 2 and CHRM4 antagonist 0.
Screening COc1ccccc1-n1cnc2cc(NCc3ccccn3)ccc21 returned CHRM5 PAM -19, M4 ag 0, M5 ag -5, CHRM4 PAM -15, M5 antag 20 and CHRM4 antagonist 42*.
O=C(CN1CCN(C(=O)C2CCCO2)CC1)Nc1ccc(Cl)c(Cl)c1 (centres undefined) was read as CHRM5 PAM 2, M4 ag 5, M5 ag 1, CHRM4 PAM 0, M5 antag -2 and CHRM4 antagonist 0.
For COc1ccc([N+](=O)[O-])c(S(=O)(=O)c2ccccc2)n1 the results were CHRM5 PAM 8, M4 ag -1, M5 ag 10, CHRM4 PAM -7, M5 antag 9 and CHRM4 antagonist 30*.
COCCCNc1c2c3c(cccc3[nH]c1=O)C(=O)c1ccccc1-2 was read as CHRM5 PAM -26, M4 ag 305*, M5 ag 94*, CHRM4 PAM -18, M5 antag 41* and CHRM4 antagonist 53*.
Screening Cc1c(C(=O)NCc2ccc3c(c2)OCO3)oc2ccc(S(=O)(=O)N3CCCC3)cc12 returned CHRM5 PAM -15, M4 ag 15, M5 ag 2, CHRM4 PAM -8, M5 antag 11 and CHRM4 antagonist 7.
For Cc1ccc(NS(=O)(=O)c2c(C)[nH]c(C)c2C(=O)N2CCCC2)cc1Cl the results were CHRM5 PAM 32*, M4 ag 4, M5 ag 7, CHRM4 PAM 9, M5 antag 8 and CHRM4 antagonist -2.
Screening Cn1nc(C(F)(F)F)c(/C=N/OC(=O)c2ccccc2)c1SCc1ccccc1Cl returned CHRM5 PAM -11, M4 ag -1, M5 ag -5, CHRM4 PAM -24, M5 antag 4 and CHRM4 antagonist 30*.
For COCCn1c(SCC(=O)Nc2sccc2C(N)=O)nc2cc(Cl)ccc2c1=O the results were CHRM5 PAM -3, M4 ag 8, M5 ag 0, CHRM4 PAM -4, M5 antag 9 and CHRM4 antagonist 9.
`O=C(Nc1cc(S(=O)(=O)N2CCCCC2)ccc1Cl)c1ccccc1NS(=O)(=O)c1ccc(F)cc1` gave CHRM5 PAM -15, M4 ag 8, M5 ag 4, CHRM4 PAM 5, M5 antag 30* and CHRM4 antagonist 13.
For Nc1nc(Nc2ccccc2F)nc(NCc2ccccc2)c1[N+](=O)[O-] the results were CHRM5 PAM 19*, M4 ag -1, M5 ag 6, CHRM4 PAM 6, M5 antag -5 and CHRM4 antagonist -8.
For CN1CCN(NC(=O)c2ccc(Cl)cc2Cl)CC1 the results were CHRM5 PAM -4, M4 ag 1, M5 ag -3, CHRM4 PAM -4, M5 antag 5 and CHRM4 antagonist -1.
CC1(C)CC(NS(=O)(=O)c2ccc3ccccc3c2)CC(C)(C)N1 was read as CHRM5 PAM 18*, M4 ag 4, M5 ag -2, CHRM4 PAM 3, M5 antag -10 and CHRM4 antagonist -19.
`Cc1cccc(NS(=O)(=O)c2c(C)[nH]c(C)c2C(=O)N2CCCC2)c1` gave CHRM5 PAM -2, M4 ag 1, M5 ag -2, CHRM4 PAM -6, M5 antag 2 and CHRM4 antagonist -2.
For CCN(CC)S(=O)(=O)c1ccc(N2CCOCC2)c(NC(=O)c2[nH]c(C)c(C(C)=O)c2C)c1 the results were CHRM5 PAM -3, M4 ag 9, M5 ag 3, CHRM4 PAM 29*, M5 antag 11 and CHRM4 antagonist -3.
Screening COc1ccc(CN(C)C(=O)c2ccc(Cl)c(S(=O)(=O)NCc3cccnc3)c2)cc1F returned CHRM5 PAM -7, M4 ag 10, M5 ag 6, CHRM4 PAM 0, M5 antag 2 and CHRM4 antagonist 4.
CCN(CCn1cccn1)C(=O)CCc1nnc(CCCc2ccccc2)o1 was read as CHRM5 PAM -9, M4 ag 1, M5 ag -2, CHRM4 PAM -3, M5 antag 8 and CHRM4 antagonist 7.
For CCN(CC)CCn1c(NCc2cccc(OC)c2OC)nc2ccccc21 the results were CHRM5 PAM -11, M4 ag 0, M5 ag -5, CHRM4 PAM 0, M5 antag 31* and CHRM4 antagonist 9.
Screening CN1C=CC=C/C1=C1\SC(=S)N(c2ccccc2)C1=O returned CHRM5 PAM -2, M4 ag 1, M5 ag -5, CHRM4 PAM 17*, M5 antag -1 and CHRM4 antagonist -5.
`O=C(COC(=O)CCNS(=O)(=O)c1ccccc1)NC1CC1` gave CHRM5 PAM 3, M4 ag 2, M5 ag 0, CHRM4 PAM 10, M5 antag 4 and CHRM4 antagonist 5.
Screening CCn1c(NCc2ccc(N(C)C)cc2)nc2ccccc21 returned CHRM5 PAM 18*, M4 ag 2, M5 ag -7, CHRM4 PAM 8, M5 antag -3 and CHRM4 antagonist -3.
For COc1ccc(OC)c(-c2csc(NC(=O)Cc3ccccc3OC)n2)c1 the results were CHRM5 PAM 1, M4 ag 4, M5 ag -6, CHRM4 PAM -5, M5 antag 3 and CHRM4 antagonist -21.
COc1ccc(S(=O)(=O)N2CCOCC2)cc1NC(=O)CSc1nnnn1C1CC1 was read as CHRM5 PAM -9, M4 ag 0, M5 ag 3, CHRM4 PAM 3, M5 antag 7 and CHRM4 antagonist 0.
For CN(Cc1ccccc1)C1=CC(=[N+]2CCCCC2)CC(C)(C)C1 the results were CHRM5 PAM -24, M4 ag 4, M5 ag -19, CHRM4 PAM -39, M5 antag 25 and CHRM4 antagonist 54*.
